Test results from ChEMBL document CHEMBL1152641, “Effect of potential amine prodrugs of selective neuronal nitric oxide synthase inhibitors on blood-brain barrier penetration” (Bioorg Med Chem, 2009).

How the values were obtained:
Mus musculus [1] = assay: Plasma concentration in mouse at 10 umol/kg, ip; assay type: ADME, organism-based; conditions: in vivo
Method in brief: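 Mice were given an i.p. injection of a 1 mM PBS solution (100 μL per 10 g) and sampled at 10 min. Heparinized blood was centrifuged and the plasma flash-frozen at −20 °C. Plasma plus internal standard was diluted in 2% acetic acid, cleaned by mixed-mode cation-exchange SPE, and quantified by positive-ESI LC-MS/MS (MRM) against triplicate standard curves; values as SEM.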

Brain [2] = assay: Drug level in mouse brain at […], ip; assay type: ADME, organism-based; conditions: in vivo, read-out: Drug uptake
Method in brief: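 Mice were dosed i.p. with compound diluted in PBS to 1 mM, at 100 μL per 10 g, and sampled 10 min later. Brains were PBS-perfused through the left ventricle, removed, flash-frozen, homogenized in 2% formic acid water/acetonitrile (2:1) with internal standard, then cleaned by cation-exchange SPE. Quantified by positive-ESI LC-MS/MS against triplicate standard curves; μg/g converted to μM assuming density 1 g/mL; SEM.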

[3] = Ratio of drug level from brain to blood in mouse at 10 umol/kg, ip; assay type: ADME, tissue-based
Plasma [4] = assay: Metabolic stability in mouse plasma after 40 mins by HPLC in presence of NADPH
[5] = Metabolic stability in rat liver microsomes assessed compound remaining after 40 mins by HPLC in presence of NADPH; assay type: ADME, Microsome; conditions: read-out: Stability
Method in brief: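 Compound (10 μL of 300 μM stock) in PBS with NADPH regeneration solutions A/B was equilibrated at 37 °C. Rat liver microsomes were added and samples incubated for 0, 10, 20 or 40 min. Reactions were quenched with acetonitrile, chilled to 0 °C, centrifuged, dried and reconstituted in 2% formic acid. HPLC peak areas were normalized to t = 0; minaprine served as activity control.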

Brain [6] = assay: Metabolic stability in mouse brain homogenate assessed degradation by HPLC in presence of NADPH; assay type: ADME, tissue-based
Method in brief: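 Three fresh mouse brains were each homogenized in PBS (pH 7.4) with NADPH regeneration buffers A and B, then pooled. Compound was added from a 200 μM stock and incubated at 37 °C for 0, 10, 20 and 40 min. Samples were heat-stopped at 95 °C for 1 min. HPLC UV read-out was at 310 or 260 nm depending on the compound. Peak-area ratio to internal standard was normalized to t = 0.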

Mus musculus [7] = assay: Toxicity in mouse at 3.7 mg/kg, ip; assay type: organism-based; set-up: dose 3.7 mg/kg, route intraperitoneal; conditions: in vivo
Plasma [8] = assay: Metabolic stability in mouse plasma assessed as half life in presence of NADPH; assay type: ADME, cell-free
Method in brief: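 Fresh heparinized mouse plasma was supplemented with NADPH regenerating system (solutions A and B), and compound was added from a 200 μM stock. Incubation was at 37 °C, with samples taken at 0, 10, 20 and 40 min. Samples were quenched with acetonitrile plus internal standard, centrifuged, dried and run on HPLC. Compound/internal-standard ratio was normalized to the t = 0 ratio.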

Liver microsomes = assay: Metabolic stability in rat liver microsomes assessed degradation by HPLC in presence of NADPH; assay type: ADME, Microsome
Method in brief: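 Rat liver microsomes were added to PBS containing NADPH regeneration buffers A and B and compound (from a 300 μM stock), pre-equilibrated at 37 °C. Incubation was at 37 °C for 0, 10, 20 and 40 min. Samples were quenched with acetonitrile, chilled, centrifuged, dried and reconstituted in 2% formic acid for HPLC. Peak area was normalized to t = 0. Minaprine was run in parallel as a P450 activity control.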

Compound | concentration (Mus musculus [1]) [nM] | concentration (Brain [2]) [nM] | Kp [3] | remaining at 40 min [5] [%] | other results
CC(OC(=O)N[C@@H](CCCNC(=N)N[N+](=O)[O-])CNc1ccccc1)OC(=O)C(C)(C)C (stereo partly specified) |  |  |  |  | Stability (Plasma [4]): Unstable
Cc1cc(N)nc(C[C@@H]2CNC[C@@H]2OCCN=[N+]=[N-])c1 (racemic) |  |  |  |  | Stability (Brain [6]): Stable; Stability (Plasma [4]): Stable
Cc1cc(N)nc(C[C@@H]2CNC[C@@H]2OCCNCCc2cccc(F)c2)c1 (racemic) | 1600 | 73 | 0.046 |  | Activity (Mus musculus [7]): Non-toxic
CC(OC(=O)N[C@@H](CCCNC(=N)N[N+](=O)[O-])CNc1ccccc1)OC(=O)C(C)(C)C (single isomer, unassigned; diastereomer 1) |  |  |  |  | t1/2 (Plasma [8]): 10 min
CC(OC(=O)N[C@@H](CCCNC(=N)N[N+](=O)[O-])CNc1ccccc1)OC(=O)C(C)(C)C (single isomer, unassigned; diastereomer 2) |  |  |  |  | t1/2 (Plasma [8]): 30 min; Stability (Brain [6]): Unstable; Stability (Liver microsomes): Unstable

Now from value to compound, other results behind:

concentration (Mus musculus [1]) [nM] | concentration (Brain [2]) [nM] | Kp [3] | remaining at 40 min [5] [%] | Compound | other results
1600 | 39 | 0.024 |  | Cc1cc(N)nc(C[C@@H]2CNC[C@@H]2NCCNCCc2cccc(F)c2)c1 | 
1210 | 18 | 0.015 | > 80 | COC(=O)N(CCO[C@H]1CNC[C@H]1Cc1cc(C)cc(N)n1)CCc1cccc(F)c1 (racemic) | 
490 | 9 | 0.018 | > 60 | Cc1cc(N)nc(C[C@@H]2CNC[C@@H]2OCCN(CCc2cccc(F)c2)C(=O)OCc2ccccc2)c1 (racemic) | 
4600 | 39 | 0.008 | > 80 | CC(=O)N(CCO[C@H]1CNC[C@H]1Cc1cc(C)cc(N)n1)CCc1cccc(F)c1 (racemic) | 
